Data as given in publication PMC9798170 (International Journal for Parasitology: Drugs and Drug …, 2022).
Values after ≈ are worked out from the molar mass of the structure shown. “Also recorded” adds a separate entry of the source.

Key:
P. falciparum 3D7 strain = details: ref Hidayati et al., 2020; cited from earlier work
[1] = test system: NADH-cytochrome c (complex I-III activities); experiment: Counter assay NADH-cytochrome c activity, bovine heart mitochondria; format: biochemical; details: read-out: IC50 of the sample against succinate-cytochrome c (complex I-III)
[2] = test system: succinate-cytochrome c (complex II-III activities); experiment: Counter assay succinate-cytochrome c activity, bovine heart mitochondria; format: biochemical; details: read-out: IC50 of the sample against succinate-cytochrome c (complex II-III)
Procedure, shortened: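 Run as the NADH assay (phosphate buffer pH 7.4, 2 mM KCN) but with 100 µM cytochrome c and 25 µg/mL bovine heart mitochondria. Reaction started with 10 mM succinate, and cytochrome c reduction read at 550 nm, in quadruplicate. Test compound was serially diluted from 100 to 0.003 µM. DMSO was the 0% inhibition control and 5 µM ascochlorin the 100% inhibition control.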

[3] = test system: Plasmodium falciparum 3D7; experiment: In vitro antimalarial assay; format: cell-based; details: P. falciparum 3D7, 48 h, microscopic assay; listed as Chloroquine diphosphate
Procedure, shortened: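 Test compound stock was 10 mg/mL in DMSO, diluted in RPMI-1640 to final 0.01–100 µg/mL. It was added to culture at ~1% parasitemia and 5% haematocrit in human O+ RBCs with 10% serum, then incubated 48 h at 37 °C. Parasitemia was counted per 1000 RBCs on 10% Giemsa smears. Inhibition was taken relative to the negative control, and IC50 came from a four-parameter logistic fit.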

[4] = test system: synchronized P. falciparum 3D7 strain; experiment: Impairment of P. falciparum intraerythrocytic stage development; format: cell-based, Plasmodium falciparum; details: tested at IC50 concentration
Procedure, shortened: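 Parasites were sorbitol-synchronized (5% w/v) and set at 0.3% parasitemia in human O+ RBCs in RPMI-1640 with 10% human serum at 37 °C. Sampling was at 0, 24 and 48 h. Giemsa-stained thin smears were scored for stage by light microscopy at 1000×. Each concentration was run in duplicate on the same plate.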

[5] = test system: Plasmodium falciparum 3D7; experiment: Isobologram analysis, fixed-ratio combinations; format: cell-based; details: fixed ratios 4:1, 3:2, 2:3, 1:4; 72 h
Procedure, shortened: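 Test compound was combined with atovaquone or chloroquine at fixed ratios 4:1, 3:2, 2:3 and 1:4, with 5:0 and 0:5 for single agents, in serial dilution. Synchronized rings at 0.3% parasitemia were incubated 72 h at 37 °C under 90% N2/5% CO2/5% O2, then read by PfLDH/diaphorase. IC50 was determined per mixture, and FIC = IC50 in mixture / IC50 alone.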

recombinant PfMQO = target: T1, recombinant PfMQO (Plasmodium falciparum, UniProt C6KT09); experiment: Recombinant PfMQO activity inhibition assay; format: biochemical; details: recombinant PfMQO membrane fraction
T1 sequence (C6KT09 1-521): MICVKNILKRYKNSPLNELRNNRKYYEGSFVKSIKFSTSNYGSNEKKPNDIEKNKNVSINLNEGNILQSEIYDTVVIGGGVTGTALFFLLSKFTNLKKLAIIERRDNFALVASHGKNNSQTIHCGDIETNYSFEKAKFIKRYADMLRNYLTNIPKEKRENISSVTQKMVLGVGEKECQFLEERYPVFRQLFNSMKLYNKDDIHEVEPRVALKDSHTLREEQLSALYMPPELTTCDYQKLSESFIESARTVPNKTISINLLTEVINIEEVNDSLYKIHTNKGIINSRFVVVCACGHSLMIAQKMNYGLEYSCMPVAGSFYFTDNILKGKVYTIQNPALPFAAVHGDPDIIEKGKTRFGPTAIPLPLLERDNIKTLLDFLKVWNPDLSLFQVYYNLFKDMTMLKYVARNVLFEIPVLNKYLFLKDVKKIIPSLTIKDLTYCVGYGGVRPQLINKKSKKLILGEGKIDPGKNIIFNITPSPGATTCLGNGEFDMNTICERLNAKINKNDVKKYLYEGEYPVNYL
Procedure, shortened: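 PfMQO membrane fraction (3 µg/mL) was used in 50 mM HEPES-KOH pH 7.0 with 1 mM KCN, 25 µM decylubiquinone and 120 µM DCIP. Background was read for 5 min at 600 nm and 37 °C, then malate (400 mM stock) was added and activity recorded for 10 min. DMSO wells served as 0% and no-malate wells as 100%. Runs were in triplicate over test compound 0.001–100 µM, with four-parameter nonlinear fit.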

P. falciparum = P. falciparum growth; ref Widyawaruyanti et al., 2007; cited from earlier work

CC(C)=CCCC1(C)C=Cc2c(CCC(=O)c3ccc(O)cc3O)ccc(O)c2O1 (stereo not drawn) [1-(2,4-dihydroxyphenyl)-3-(8-hydroxy-2-methyl-2-(4-methyl-3-pentenyl)-2H-1-benzopyran-5-yl]-1-propanone]
IC50 (P. falciparum 3D7 strain): 1050 nM

CC(/C=C/[C@@]1(C)[C@H](C)CCC(=O)[C@@H]1C)=C\Cc1c(O)c(Cl)c(C)c(C=O)c1O [Ascochlorin]
IC50 [1]: 10 nM | IC50 [2]: 10 nM

Cc1c(-c2ccc(-c3ccccc3F)cc2)nc2ccc(F)cc2c1C(=O)O [Brequinar]
IC50 [2]: 22900 ± 1460 nM

CCN(CC)CCCC(C)Nc1ccnc2cc(Cl)ccc12 (stereo not drawn) [Chloroquine]
IC50 [3]: 0.004 µg/mL (≈ 0.0125 µM) | stage development after 24 h of incubation ([4]; 24 h): ring stage was still dominant | stage development after 48 h of incubation ([4]; 48 h): accumulation of trophozoite | interaction in combination with atovaquone (isobologram) [5]: antagonistic interactions; also recorded: antagonism

CC(C)=CCC/C(C)=C/CC/C(C)=C/Cc1c(O)c2ccccc2oc1=O [Ferulenol]
IC50 (recombinant PfMQO): 0.06 ± 0.01 µg/mL | IC50 (recombinant PfMQO; listed as ferulenol): 170 nM | IC50 [1]: 280 ± 80 nM | IC50 [2]: 170 ± 10 nM

C=C(C)[C@H]1Cc2c(ccc3c2O[C@@H]2COc4cc(OC)c(OC)cc4[C@@H]2C3=O)O1 [Rotenone]
IC50 [1]: 10 nM | IC50 [2]: 1860 ± 110 nM

Heteroflavanone C
IC50 (P. falciparum): 1 nM
